# ChEMBL document CHEMBL2176987, “Property-based optimization of hydroxamate-based γ-lactam HDAC inhibitors to improve their metabolic stability and pharmacokinetic profiles” (J Med Chem, 2012)
# Experiments:
# [1] = Oral bioavailability in Balb/c mouse at 20 mg/kg; format: ADME, organism-based; conditions: in vivo
# Outline: (§1)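 Balb/c mice dosed iv at 10 mg/kg or orally (20 or 30 mg/kg). Plasma concentration–time profiles averaged over three animals per time point. Parameters come from noncompartmental analysis. Oral AUC runs 0–5 h and iv AUC runs 0 to infinity.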
# [2] = Half life in Balb/c mouse at 20 mg/kg, po; format: ADME, organism-based; design: dose 20 mg/kg, route oral; conditions: in vivo; outline: as §1
# [3] = AUC (0 to 5 hrs) in Balb/c mouse at 20 mg/kg, po; format: ADME, organism-based; design: dose 20 mg/kg, route oral; conditions: plasma; outline: as §1
# [4] = Cmax in Balb/c mouse at 20 mg/kg, po; format: ADME, organism-based; design: dose 20 mg/kg, route oral; conditions: in vivo; outline: as §1
# [5] = Tmax in Balb/c mouse at 20 mg/kg, po; format: ADME, organism-based; design: dose 20 mg/kg, route oral; conditions: in vivo; outline: as §1
# [6] = Half life in Balb/c mouse at 10 mg/kg, iv; format: ADME, organism-based; design: dose 10 mg/kg, route intravenous; conditions: in vivo; outline: as §1
# [7] = Volume of distribution at steady state in Balb/c mouse at 10 mg/kg, iv; format: ADME, organism-based; design: dose 10 mg/kg, route intravenous; conditions: in vivo, read-out: Vdss; outline: as §1
# [8] = Clearance in Balb/c mouse at 10 mg/kg, iv; format: ADME, organism-based; design: dose 10 mg/kg, route intravenous; conditions: in vivo; outline: as §1
# [9] = Metabolic stability in ICR mouse liver microsomes at 1 uM measured at 30 min in absence of NADPH; format: ADME, Microsome; conditions: read-out: Stability
# Outline: (§2)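 Test compound at 1 μM incubated with female ICR mouse liver microsomes (0.5 mg protein/mL) for 30 min at 37 °C, with or without NADPH. Result reported as % parent remaining at 30 min.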
# [10] = Metabolic stability in ICR mouse liver microsomes at 1 uM measured at 30 min in presence of NADPH; format: ADME, Microsome; conditions: read-out: Stability; outline: as §2
# [11] = Passive permeability of the compound by PAMPA; format: ADME; conditions: read-out: permeability
# Outline: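 PAMPA passive diffusion with compound at a final concentration of 200 μM. Effective permeability Pe (nm/s) and membrane retention R (%) reported. Ranitidine and metoprolol served as controls.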
# [12] = Lipophilicity, log D of the compound; format: physicochemical; conditions: octanol/water
# NUGC-3 = assay: Cytotoxicity against human NUGC3 cells assessed as growth inhibition by SRB assay; format: functional
# HCT-15 = assay: Cytotoxicity against human HCT15 cells assessed as growth inhibition by SRB assay; format: functional
# NCI-H23 = assay: Cytotoxicity against human NCI-H23 cells assessed as growth inhibition by SRB assay; format: functional
# MDA-MB-231 = assay: Cytotoxicity against human MDA-MB-231 cells assessed as growth inhibition by SRB assay; format: functional
# ACHN = assay: Cytotoxicity against human ACHN cells assessed as growth inhibition by SRB assay; format: functional
# [13] = AUC (0 to infinity) in Balb/c mouse at 10 mg/kg, iv; format: ADME, organism-based; design: time infinity, dose 10 mg/kg, route intravenous; conditions: plasma; outline: as §1
# PC-3 = assay: Cytotoxicity against human PC3 cells assessed as growth inhibition by SRB assay; format: functional, cell-based
# [14] = Inhibition of HDAC by fluorescence assay
# [15] = Oral bioavailability in Balb/c mouse at 30 mg/kg; format: ADME, organism-based; conditions: in vivo; outline: as §1
# [16] = Half life in Balb/c mouse at 30 mg/kg, po; format: ADME, organism-based; design: dose 30 mg/kg, route oral; conditions: in vivo; outline: as §1
# [17] = AUC (0 to 5 hrs) in Balb/c mouse at 30 mg/kg, po; format: ADME, organism-based; design: dose 30 mg/kg, route oral; conditions: plasma; outline: as §1
# [18] = Cmax in Balb/c mouse at 30 mg/kg, po; format: ADME, organism-based; design: dose 30 mg/kg, route oral; conditions: in vivo; outline: as §1
# [19] = Tmax in Balb/c mouse at 30 mg/kg, po; format: ADME, organism-based; design: dose 30 mg/kg, route oral; conditions: in vivo; outline: as §1
# [20] = Apparent permeability across apical to basolateral side in human Caco2 cells at 100 uM; format: ADME, cell-based; conditions: Caco-2
Structure (SMILES),"remaining at 0.5 h, 1 µM [9] [%]","remaining at 0.5 h, 1 µM [10] [%]",Papp [11] [×10⁻⁶ cm/s],logD [12],IC50 [14] [µM],GI50 (NUGC-3) [µM],GI50 (HCT-15) [µM],GI50 (NCI-H23) [µM],GI50 (MDA-MB-231) [µM],GI50 (ACHN) [µM],GI50 (PC-3) [µM],further results
CC(C)(C)c1ccc(CCN2CC=C(CCC(=O)NO)C2=O)cc1,51,38.1,6.53,2.25,,,,,,,,
O=C(CCC1=CCN(CCc2cccc([N+](=O)[O-])c2)C1=O)NO,,,,0.633,1.08,6.57,> 10,4.39,3.18,5.7,8.69,
CC(C)(C)c1ccc(CCCN2CC=C(CCC(=O)NO)C2=O)cc1,57.6,35.3,1.5,2.7,,,,,,,,
O=C(CCC1=CCN(CCCCc2ccc(Cl)cc2)C1=O)NO,34.6,24.9,0.494,2.17,,,,,,,,
O=C(CCC1=CCN(CCc2ccc([N+](=O)[O-])cc2)C1=O)NO,,,,0.594,1.47,> 10,> 10,7.8,4.97,8.96,> 10,

# More lines, main results first:
"remaining at 0.5 h, 1 µM [9] [%]","remaining at 0.5 h, 1 µM [10] [%]",Papp [11] [×10⁻⁶ cm/s],logD [12],IC50 [14] [µM],Structure (SMILES),GI50 (NUGC-3) [µM],GI50 (HCT-15) [µM],GI50 (NCI-H23) [µM],GI50 (MDA-MB-231) [µM],GI50 (ACHN) [µM],GI50 (PC-3) [µM],further results
79,58.2,2.19,2.1,0.1,CC(C)(C)c1ccc(CN2CC=C(CCC(=O)NO)C2=O)cc1,0.72,0.57,0.42,0.69,0.86,1.83,bioavailability [1]: 10.7%; half-life [2]: 13.6 h; AUC(0-t) at 4 h [3]: 739 ng·h/mL; Cmax [4]: 462 ng/mL; Tmax [5]: 0.25 h; half-life [6]: 7.8 h; Vd [7]: 1.6 L/kg; clearance [8]: 48.3 mL/min/kg; AUC(0-inf) [13]: 3440 ng·h/mL
,,,0.197,0.15,N#Cc1ccc(CN2CC=C(CCC(=O)NO)C2=O)cc1,> 10,> 10,2.32,5.38,> 10,> 10,
,,,0.236,0.16,N#Cc1cccc(CN2CC=C(CCC(=O)NO)C2=O)c1,4.12,> 10,4.08,3.6,7.75,7.92,
91.4,87.7,1.93,0.571,0.06,O=C(CCC1=CCN(Cc2ccc(F)cc2)C1=O)NO,6.06,4.07,4.67,1.94,5.99,5.31,bioavailability [15]: 30.6%; half-life [16]: 1.1 h; half-life [6]: 2.6 h; Vd [7]: 1.8 L/kg; clearance [8]: 130 mL/min/kg; AUC(0-t) at 4 h [17]: 1180 ng·h/mL; Cmax [18]: 2300 ng/mL; Tmax [19]: 0.25 h; Papp A→B at 100 µM [20]: 7.8 ×10⁻⁶ cm/s; AUC(0-inf) [13]: 1280 ng·h/mL
40.5,35.7,2.83,2.4,,O=C(CCC1=CCN(Cc2cc(C(F)(F)F)cc(C(F)(F)F)c2)C1=O)NO,,,,,,,
100,84,1.02,1.26,,O=C(CCC1=CCN(Cc2ccc(Br)cc2)C1=O)NO,,,,,,,bioavailability [15]: 44.6%; half-life [16]: 3.1 h; half-life [6]: 2.8 h; Vd [7]: 4.1 L/kg; clearance [8]: 71.7 mL/min/kg; AUC(0-t) at 4 h [17]: 3110 ng·h/mL; Cmax [18]: 2710 ng/mL; Tmax [19]: 0.15 h; AUC(0-inf) [13]: 2330 ng·h/mL
